Most compounds without a hit are left out; they make up all but 3% or so of the library.
NPY-Y1 PAM-ag = human NPY-Y1 potentiation or agonism, primary screen | NPY-Y1 expressing cells, potentiator/agonist activation | activation, % at 3.6 µM | P25929 | actives 0.37% (n = 220,000) | AID 1304; in the data active = activation above about 33%, passing the limit was not always enough;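 also: cells stimulated with NPY at EC10 then isoproterenol at EC100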
Target sequence (P25929 whole entry, looked up): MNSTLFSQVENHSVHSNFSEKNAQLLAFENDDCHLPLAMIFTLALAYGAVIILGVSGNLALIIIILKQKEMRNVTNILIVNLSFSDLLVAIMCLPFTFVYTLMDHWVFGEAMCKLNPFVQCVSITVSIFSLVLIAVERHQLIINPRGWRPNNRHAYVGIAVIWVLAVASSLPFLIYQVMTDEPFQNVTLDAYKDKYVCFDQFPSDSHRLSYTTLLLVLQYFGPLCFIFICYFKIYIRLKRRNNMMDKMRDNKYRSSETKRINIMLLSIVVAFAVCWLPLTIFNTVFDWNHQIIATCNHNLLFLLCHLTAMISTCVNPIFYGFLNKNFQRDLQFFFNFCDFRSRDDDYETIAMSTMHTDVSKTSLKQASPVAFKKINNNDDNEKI
Hsp70 act = transcriptional activators of Hsp70 | AID 1203 | actives 0.04% (n = 200,000) | HeLa Hsp70 promoter luciferase reporter, luminescence; scaled: vehicle 0, proteasome-inhibitor control 100% | activation, % at 10 µM;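 active = activation above the mean across all tested compounds plus 3 SD, cutoff set per campaign, cut at about 5.5% in these data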
NPY-Y2 antag = blocks the human neuropeptide Y Y2 receptor | P49146 | NPY-Y2 expressing cells, antagonist mode | inhibition, % at 2.7 µM | actives 0.99% (n = 140,000) | AID 793; in the data active = inhibition above about 17%
Target sequence (P49146 whole entry, looked up): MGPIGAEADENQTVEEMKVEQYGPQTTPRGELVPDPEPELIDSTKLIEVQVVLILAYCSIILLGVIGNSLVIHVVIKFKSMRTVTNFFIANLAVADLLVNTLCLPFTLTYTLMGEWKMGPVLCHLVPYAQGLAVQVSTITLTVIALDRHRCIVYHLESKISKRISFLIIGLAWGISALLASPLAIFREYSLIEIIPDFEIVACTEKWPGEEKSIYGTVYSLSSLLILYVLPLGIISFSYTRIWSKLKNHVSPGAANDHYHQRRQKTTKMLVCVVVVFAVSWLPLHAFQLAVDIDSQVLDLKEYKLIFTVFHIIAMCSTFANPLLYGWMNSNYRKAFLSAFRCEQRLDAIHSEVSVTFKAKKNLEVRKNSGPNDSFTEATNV
NPY-Y2 PAM-ag = potentiates or activates human NPY-Y2 receptor | P49146 | cells expressing NPY-Y2, potentiator/agonist read-out | activation, % at 3.6 µM | actives 0.45% (n = 220,000) | AID 1359; in the data active = activation above about 27%;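 also: cells stimulated with NPY near EC25 plus isoproterenol at EC100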
Wee1 degr inh = inhibitors of human Wee1 degradation; P30291; HeLa Luc-Wee1K328M stability, luciferase luminescence; 100% = proteasome inhibitor MG132 effect; reporter increase, % at 5 µM; actives 1.2% (n = 220,000);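 active = activation above the mean of all tested compounds plus 3 SD, set per screening run, cut at about 8.8% in these data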;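 also: cells exposed to compound for 20 h before luminescence read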
NPY-Y1 antag = antagonists of human neuropeptide Y receptor Y1; HEK293-CNG Y1 cells, membrane potential fluorescence; NPY at EC95, then isoproterenol; inhibition, % at 3.6 µM; actives 1% (n = 200,000);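 active = inhibition above the campaign mean inhibition of all tested compounds plus 3 SD, cut at about 20% in these data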
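Assay system: HEK293 cells with Y1 receptor plus CNG channel | Probe or stimulus: NPY (25 nM), isoproterenol (1 µM), Ro 20-1724 (25 µM) | Timing: Compound incubation 1 h at room temperature, readout 45 min post-stimulation | Measured by: Membrane-potential fluorescent dye readout | Benchmarks: High control isoproterenol alone, low control NPY with isoproterenol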
NPY-Y1 pot conf = confirmation of human NPY-Y1 receptor potentiators or agonists; shares compounds with NPY-Y1 PAM-ag; cell-based NPY-Y1 potentiator/agonist assay; activation, % at 3.6 µM; actives 20% (n = 280); in the data active = activation above about 45%;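 also: cells challenged with NPY at its EC10 plus isoproterenol stimulus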
NPY-Y2 counter = NPY-Y2 potentiation or agonism as NPY-Y1 counter-screen; actives 20% (n = 280); AID 1649; activation, % at 3.6 µM; HEK293-CNG cells, membrane-potential fluorescence (FLIPR), 1536-well; shares compounds with NPY-Y1 PAM-ag; in the data active = activation above about 33%
NPY-Y1 agonist = counter-screen for NPY-Y1 potentiators: agonists of human NPY-Y1; shares compounds with NPY-Y1 PAM-ag; HEK293 Y1-CNGC, membrane potential fluorescence, agonist mode; activation, % at 3.6 µM; actives 50% (n = 280); AID 1697;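 active = percent activation above the mean of DMSO-only control wells plus 3 SD of those wells, cut at about 18% in these data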;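 also: cells challenged with isoproterenol plus Ro 20-1724 with no NPY in test wells; Y1 agonism lowers isoproterenol-driven cAMP and reduces probe fluorescence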
NPY-Y2 agonist = activates human NPY-Y2, counter-screen for NPY-Y1 hits; shares compounds with NPY-Y1 PAM-ag; HEK293 Y2-CNGC, membrane potential fluorescence, agonist mode; activation, % at 3.6 µM; actives 67% (n = 280);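 active = activation above the solvent-only control wells' mean plus 3 SD, cut at about 11% in these data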;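 also: agonism lowers cAMP so well fluorescence drops in active wells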
CNGC inh 2 = counter-screen for NPY-Y1 potentiators or agonists: CNG channel inhibitors; shares compounds with NPY-Y1 PAM-ag; HEK293-CNG parental, isoproterenol cAMP, membrane potential fluorescence; inhibition, % at 3.6 µM; actives 42% (n = 280); AID 1704;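 active = inhibition above the mean of stimulated solvent-only control wells plus 3 SD, cut at about 22% in these data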
Wee1 stab conf = human Wee1 degradation inhibition, confirmation; shares compounds with Wee1 degr inh; HeLa Luc-Wee1K328M degradation, luminescence; vehicle 0%, proteasome-blocked wells 100%; activation, % at 5 µM; actives 4% (n = 1,100); AID 1410; in the data active = activation above about 8.9%
Large screens that a line does not name were inactive (follow-up assays come after a bar, where shown).

CCN(C(=O)CSc1nnc(C)n1Cc1ccccc1)C1CCS(=O)(=O)C1 (stereo not given)	Wee1 degr inh 13 (no result: NPY-Y2 antag) | Wee1 stab conf inactive
CCOc1cc(-c2nc(-c3ccccc3OC)no2)cc(OCC)c1OCC	Wee1 degr inh 14 | Wee1 stab conf inactive
CCO[C@@H]1OC(C(=O)O)=C[C@H](c2ccc(Br)cc2)[C@H]1CCCO	none (no result: NPY-Y2 antag)
COc1ccc(-c2csc3nc(C)nc(N4CCN(C(C)=O)CC4)c23)cc1OC	none (no result: NPY-Y2 antag)
Oc1oc(-c2ccco2)nc1C=Nc1cccc(Cl)c1	none
Cc1nc(-n2ncc(C#N)c2N)c2c3c(sc2n1)CCC3	none
CCc1cccc(NC(=O)CCSCCC(=O)Nc2cccc(CC)c2)c1	none
O=C1N(C2CCCC2)C[C@@H]2C[C@@H](c3cn[nH]c3-c3ccc(Cl)cc3)N3CCC[C@@]123	NPY-Y1 PAM-ag 39 (no result: NPY-Y2 antag) | NPY-Y1 pot conf 49 | NPY-Y2 counter inactive | NPY-Y1 agonist 32 | NPY-Y2 agonist 31 | CNGC inh 2 42
C=CCc1ccc(O)c(-c2cc(CC=C)ccc2O)c1	NPY-Y1 PAM-ag 33, Wee1 degr inh 10 (no result: NPY-Y2 antag) | NPY-Y1 pot conf inactive | NPY-Y2 counter inactive | NPY-Y1 agonist inactive | NPY-Y2 agonist 16 | CNGC inh 2 inactive
Cc1ccccc1OCC(O)CN1CCN(CC(O)COc2ccccc2C)CC1 (stereo not given)	NPY-Y1 PAM-ag 40 (no result: NPY-Y2 antag) | NPY-Y1 pot conf inactive | NPY-Y2 counter inactive | NPY-Y1 agonist 31 | NPY-Y2 agonist 16 | CNGC inh 2 inactive
CCN1CCCC1CNC(=O)c1ccc(Sc2ccccc2Cl)c([N+](=O)[O-])c1 (stereo not given)	NPY-Y1 PAM-ag 36 (no result: NPY-Y2 antag) | NPY-Y1 pot conf inactive | NPY-Y2 counter inactive | NPY-Y1 agonist 23 | NPY-Y2 agonist 30 | CNGC inh 2 34
COc1ccc(/C=C/C(=O)c2ccccc2)c(OC)c1	none (no result: NPY-Y2 antag)
CC(=O)N(C)c1ccc(N=Nc2c(C)[nH]n(C(N)=S)c2=O)cc1	Wee1 degr inh 17 (no result: NPY-Y2 antag) | Wee1 stab conf inactive
Cc1ccc(-n2cc(CN3CCNC(=O)CC3)c(-c3cccc(C)c3)n2)cc1	none (no result: NPY-Y2 antag)
CC(C)c1ccc2c(c1)CCC1C(C)(CN)CCCC21C (stereo not given)	NPY-Y1 PAM-ag 47 (no result: Hsp70 act, NPY-Y2 antag, NPY-Y1 antag) | NPY-Y1 pot conf 48 | NPY-Y2 counter 42 | NPY-Y1 agonist 34 | NPY-Y2 agonist 40 | CNGC inh 2 inactive
COc1ccc(NC(=O)c2cccnc2N2CCOCC2)cc1	none (no result: NPY-Y2 antag)
O=S(=O)(c1ccc(Cl)cc1Cl)n1ccc2cccnc21	Wee1 degr inh 12 (no result: NPY-Y2 antag) | Wee1 stab conf inactive
CCOC(=O)N1CCN(C(=O)C2CC(c3cc(OC)ccc3OC)=NO2)CC1 (stereo not given)	none
c1ccc(OCCCc2nc(-c3ccncc3)no2)cc1	none
Cn1c(SCC2CCCO2)nnc1-c1ccc([N+](=O)[O-])cc1 (stereo not given)	Wee1 degr inh 13 (no result: NPY-Y2 antag) | Wee1 stab conf inactive
CCCSc1ccc(C(=O)Nc2ccc(Cl)cc2)cn1	none (no result: NPY-Y2 antag)
Cc1cc(C)nc(NC(=O)c2ccc(C)c([N+](=O)[O-])c2)n1	none
Cc1ccccc1-c1nnc(SCCC(=O)N2CCOCC2)o1	none (no result: NPY-Y2 antag)
CCOC(=O)c1ccc2ncc(C(=O)OCC)c(NCCN(C)C)c2c1	Wee1 degr inh 21 | Wee1 stab conf inactive
O=C(Nc1ccc(Cl)cc1Cl)NC1CCN(S(=O)(=O)c2ccc(F)cc2)CC1	NPY-Y1 PAM-ag 48 (no result: Hsp70 act, NPY-Y2 antag, NPY-Y1 antag) | NPY-Y1 pot conf inactive | NPY-Y2 counter inactive | NPY-Y1 agonist 18 | NPY-Y2 agonist 13 | CNGC inh 2 inactive
Cc1cccc(-n2c(=S)[nH]c3nc4c(cc3c2=O)COC(C)(C)C4)c1	Wee1 degr inh 18 (no result: Hsp70 act, NPY-Y2 antag, NPY-Y1 antag) | Wee1 stab conf inactive
O=C(O)/C(=C\c1ccc(Cl)cc1)c1ccc(F)cc1	none (no result: NPY-Y2 antag)
CCOc1cc(/C=C(\C#N)c2[nH]nc(N)c2C#N)ccc1O	none
Cc1ccc(-c2[nH]c3ccccc3c2SCCNC(=O)c2ccc(S(=O)(=O)N3CCOCC3)cc2)cc1	NPY-Y1 PAM-ag 48 | NPY-Y1 pot conf inactive | NPY-Y2 counter inactive | NPY-Y1 agonist inactive | NPY-Y2 agonist 11 | CNGC inh 2 inactive
CS(=O)(=O)N1CCc2cc(C(=O)NC3CC3)ccc21	Wee1 degr inh 14 (no result: NPY-Y2 antag) | Wee1 stab conf inactive
CCOC(=O)c1c(C)n(C)c2ccc(OC)c([N+](=O)[O-])c12	none (no result: NPY-Y2 antag)
Cc1[nH]ccc(=O)c1OC1OC(CO)C(O)C(O)C1O (stereo not given)	none
Cc1ccc(O)c(-c2cc3ccccc3[nH]2)c1	NPY-Y1 PAM-ag 47, Wee1 degr inh 11 | NPY-Y1 pot conf inactive | NPY-Y2 counter inactive | NPY-Y1 agonist 38 | NPY-Y2 agonist 42 | CNGC inh 2 31 | Wee1 stab conf inactive
COc1ccc(N(C)S(=O)(=O)c2cccc(C(=O)Nc3nnc(C4CC4)s3)c2)cc1	NPY-Y1 PAM-ag 38 (no result: NPY-Y2 antag) | NPY-Y1 pot conf inactive | NPY-Y2 counter inactive | NPY-Y1 agonist 41 | NPY-Y2 agonist 20 | CNGC inh 2 40
N/C(=N\OC(=O)/C=C/c1ccccc1)c1ccccc1	NPY-Y1 PAM-ag 105 | NPY-Y1 pot conf inactive | NPY-Y2 counter inactive | NPY-Y1 agonist inactive | NPY-Y2 agonist inactive | CNGC inh 2 inactive
CCOc1ccc(/C=N/NC(=O)Cc2cccs2)cc1	Wee1 degr inh 14 (no result: Hsp70 act, NPY-Y2 antag, NPY-Y1 antag) | Wee1 stab conf inactive
NC(=O)c1cccn1Cc1ccccc1Cl	none
COc1ccc(N(C)S(=O)(=O)c2cccc(C(=O)Nc3cc(OC)ccc3OC)c2)cc1	none (no result: NPY-Y2 antag)

Assay outcomes as filed in PubChem.
